Key:
[1] = test system: BxPC-3 pancreatic, MCF-7 breast or A-549 NSCL cancer xenografts; experiment: Antitumor activity, effect of the carbon chain length; type: in vivo, mouse; conditions: 200 mg/kg oral gavage twice a day for 10 days; BxPC-3, MCF-7, A-549 xenografts
How it was run: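 Female scid mice received about 10⁷ log-phase cells in 0.2 ml PBS subcutaneously in the flank. MCF-7 cells were given in Matrigel, with a 60-day 17-β-estradiol pellet implanted the day before. Mice were stratified into groups of 8 with similar mean tumor volumes. Test compound was given orally in 0.1 ml sesame seed oil; controls received vehicle. Calipers were read twice weekly, with volume = d_short² × d_long ÷ 2. Growth rate over the dosing period was compared with control by Student's t-test. T/C is the treated growth rate as a percent of control.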

PH domain of PDPK1 = molecular target: T1, PH domain of PDPK1 (Homo sapiens, UniProt O15530); experiment: SPR competitive binding assay, displacement from PtdIns; conditions: for binding to the PH domain of PDKP1: at concentrations up to 50 µM
T1 sequence (O15530 459-550 limits assumed): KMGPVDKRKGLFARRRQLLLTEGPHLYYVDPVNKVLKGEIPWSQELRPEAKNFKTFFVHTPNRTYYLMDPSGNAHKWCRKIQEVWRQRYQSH
How it was run: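 Binding was measured by SPR on a Biacore 2000 with streptavidin chips carrying biotin-labelled PtdIns(3,4,5)P₃ liposomes. Expressed recombinant human PDPK1 PH domain was competed with increasing test compound concentrations. Ki was the concentration displacing 50% of the PH domain bound to the liposomes without drug. Values are means of 4 determinations.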

PH domain of Akt2 = molecular target: T2, PH domain of Akt2 (Homo sapiens, UniProt P31751); experiment: SPR competitive binding assay, displacement from PtdIns
T2 sequence (P31751 5-108 limits assumed): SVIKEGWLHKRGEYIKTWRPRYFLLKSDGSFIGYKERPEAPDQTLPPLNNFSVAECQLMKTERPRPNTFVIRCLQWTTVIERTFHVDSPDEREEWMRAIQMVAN

[2] = test system: PtdIns-3-K/PDPK1/Akt signaling in PC-3 prostate cells; experiment: Reverse phase protein array in PC-3 cells; type: cell-based, human; conditions: 0.1 µM, 16 hours, RPPA
How it was run: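 PC-3 cells were held in serum-free medium for 8 hr. They were then exposed for 16 hr to test compound at 0.1–10 µM, to wortmannin, or to DMSO vehicle. Lysate protein was analysed by quantitative reverse phase protein array with 74 validated PtdIns-3-K/Akt/PDPK1 pathway antibodies. Values are means of 3 determinations, expressed relative to DMSO control.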

[3] = SPR displacement assay, in words

CCCCc1ccc(S(=O)(=O)Nc2nncs2)cc1 [C-4]
antitumor activity (tumor growth rate) [1]: very little activity

CCCCCCc1ccc(S(=O)(=O)Nc2nncs2)cc1 [C-6]
antitumor activity (tumor growth rate) [1]: very little activity

CCCCCCCCc1ccc(S(=O)(=O)Nc2nncs2)cc1 [C-8]
antitumor activity (tumor growth rate) [1]: less activity

CCCCCCCCCCCCCCc1ccc(S(=O)(=O)Nc2nncs2)cc1 [C-14]
binding to the PH domain of PDPK1 (PH domain of PDPK1; [3]): showed binding | binding to the PH domain of Akt (PH domain of Akt2; [3]): lower, although still appreciable, binding

CCCCCCCCCCCCCCCCc1ccc(S(=O)(=O)Nc2nncs2)cc1 [C-16]
binding to the PH domain of Akt (PH domain of Akt2; [3]): lower, although still appreciable, binding

CCCCCCCCCCCCCCCCCCc1ccc(S(=O)(=O)Nc2nncs2)cc1 [C-18]
binding to the PH domain of Akt (PH domain of Akt2; [3]): lower, although still appreciable, binding

NC1(c2ccc(-c3nc4ccn5c(=O)[nH]nc5c4cc3-c3ccccc3)cc2)CCC1 [MK-2206]
binding to the PH domain of Akt (PH domain of Akt2; [3]): bound very weakly

CCCCCCCCCCCCCCCCCCOCC(COP(=O)([O-])OCC[N+](C)(C)C)OC (stereo not shown) [edelfosine]
binding to the PH domain of PDKP1 (PH domain of PDPK1): None of these compounds bound | binding to the PH domain of Akt (PH domain of Akt2; at concentrations up to 50 µM): None of these compounds bound

CCCCCCCCCCCCCCCCCCOP(=O)([O-])OC1CC[N+](C)(C)CC1 [perifosine]
binding to the PH domain of PDKP1 (PH domain of PDPK1): None of these compounds bound | binding to the PH domain of Akt (PH domain of Akt2; at concentrations up to 50 µM): None of these compounds bound

CN1N=C(N)c2cn([C@@H]3O[C@H](COP(=O)(O)O)[C@@H](O)[C@H]3O)c3ncnc1c23 [triciribine]
binding to the PH domain of PDKP1 (PH domain of PDPK1): None of these compounds bound | binding to the PH domain of Akt (PH domain of Akt2; at concentrations up to 50 µM): None of these compounds bound

COC[C@H]1OC(=O)c2coc3c2[C@@]1(C)C1=C(C3=O)[C@@H]2CCC(=O)[C@@]2(C)C[C@H]1OC(C)=O [wortmannin, reference compound]
phospho-Ser241-PDPK1 [2]: reduction | phospho-Ser473-Akt [2]: completely inhibited | phospho-Ser657-protein kinase C (PKC) [2]: decreased | phospho-Thr308-Akt [2]: reduction | total SGK1 [2]: decreased

Reference: paper PMC2837366 (Molecular cancer therapeutics, 2010)
